The values below come from the RNAGym collection of RNA variant scans (doi:10.1038/nmeth.2970).

B1: NELF-E aptamer (parent)
chain: CCCAACGACUGCCGAGCGAGAUUACGCUUGAGCGCCCCACUGAGGAUGCCCACGGGCGAUUGGGGCACGG

The data set covers variants of B1. The data set is described as follows: HiTS-RAP. To be noted: with NELF-E (Drosophila). In a few lines: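 Aptamer DNA templates carrying a T7 promoter and ter site were sequenced on an Illumina GAIIx flowcell, then transcribed in situ by T7 RNA polymerase and halted by GST-Tus (30 minutes, 37°C). Clusters were imaged after 30-minute room-temperature equilibration with NELF-E-mOrange at 0.064 to 1000 nM in HEPES binding buffer, and only the first binding curve was used. Intensities were normalised to sequencing intensity and averaged per sequence. Kd came from weighted Hill fits, keeping fits with variance below 1,000,000.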
In the case of G7U U41C, the dissociation constant Kd turned out to be 91.2 nM.
In the case of G7U U41G, the Kd stood at 6.05 nM.
The value for G7U U41A was 64.3 nM; that for A8G G34A was 4.84 nM.
For the variant A8U C9U, the Kd is 6.55 nM.
The result for A8U C9G reads 6.03 nM.
The result for C9G A39G reads 9.62 nM; that for C9G A39U, 29.8 nM; that for G7U A21G, 6.51 nM.
The value for G7U A21U was 5.79 nM.
As for G7U C66U, the Kd amounted to 6.12 nM.
The value for A8U C57U was 5.42 nM.
The result for A8U G55A reads 8.25 nM; that for A8U G55U, 7.57 nM.
The result for G7U G55U reads 6.97 nM; that for G7U G55A, 7.6 nM.
For the variant A8G A19G, the Kd came out at 5.51 nM.
The result for A8G A19U reads 5.53 nM.
The result for C9G C12G reads 5.75 nM; that for C9G C12U, 5.9 nM; that for C9G C12A, 4.67 nM.
The value for A8C C9G was 7.53 nM; that for G7U G20A was 7.33 nM; that for G7U G20U was 7.06 nM.
For A8U U29C, the Kd was 6.56 nM.
The result for A8U U29G reads 5.87 nM; that for A8U U29A, 4.61 nM.
As to C9G A43G, the Kd was 30.4 nM.
The value for C9G A43U was 80.5 nM.
A8U G42A: the Kd turned out to be 71.2 nM.
The value for G7U A43G was 58 nM.
The value for G7U A43U was 84.5 nM; that for A8U G63A was 15.3 nM; that for A8U G63U was 11.1 nM.
For the variant A8G C66U, the Kd is 5.01 nM.
The result for A8G A15U reads 5.54 nM; that for A8G A15G, 6.29 nM.
The value for A8G C13A was 6.62 nM; that for A8G C13U was 4.41 nM; that for A8G C13G was 5.95 nM.
With A8U C33U, the Kd is 6.3 nM.
The value for A8G U28G was 6.24 nM.
Regarding A8G U28A, the Kd was 4.13 nM.
The result for A8G U28C reads 7.19 nM.
The result for A8G G44A reads 39.3 nM.
The result for A8U G26A reads 4.2 nM; that for A8U C37A, 22.1 nM; that for A8U C37U, 13.2 nM.
Take A8U C27U: the Kd amounted to 4.24 nM.
The value for A8U G56U was 6.41 nM; that for A8U G56A was 16.7 nM.
The value for A8G A43G was 23.7 nM.
The result for A8G A43U reads 63.6 nM.
As for C9G C25U, the Kd came out at 7.05 nM.
The value for C9G C25G was 6.33 nM; that for G7U C37A was 20.8 nM.
As for G7U C37G, the equilibrium dissociation constant (Kd) worked out at 11.1 nM.
G7U C37U: the Kd stood at 10.5 nM.
The result for C9G C13U reads 5.15 nM; that for C9G C13A, 7.19 nM.
The value for C9G C13G was 5.48 nM.
The result for A8G C49U reads 16.8 nM.
As for C9G C36U, the Kd turned out to be 8.98 nM.
The value for A8G G26A was 4.49 nM.
The value for A8G U29A was 7.95 nM.
The value for A8G U29G was 5.77 nM.
As to A8G U29C, the Kd amounted to 5.69 nM.
The result for A8U G11A reads 6.46 nM; that for A8U G11U, 6.61 nM.
With A8U G30A, the Kd is 5.46 nM.
The result for A8G C9U reads 5.53 nM; that for A8G C9G, 5.53 nM; that for A8G C9A, 7.04 nM.
The value for A8C C13G was 6.73 nM.
Turning to G7U A31G, the Kd is 7.34 nM.
The result for G7U A31U reads 5.33 nM; that for G7U C12U, 5.94 nM.
Take G7U C12G: the Kd is 6.89 nM.
With A8U U10G, the Kd came to 5.41 nM.
The result for A8U U10C reads 5.96 nM.
The result for A8U U10A reads 6.91 nM; that for G7U C36U, 7.87 nM.
The result for A8U C13U reads 4.96 nM.
Consider A8U C13A, for which the Kd is 7.3 nM.
For the variant A8U C13G, the Kd turned out to be 6.33 nM.
The value for A8U A31G was 8.05 nM; that for A8U A31U was 7.11 nM; that for A8G G63A was 16.1 nM.
The value for A8G G63U was 11 nM; that for A8G G32A was 5.07 nM.
The result for G7U G63U reads 15.8 nM; that for G7U G63A, 19.9 nM; that for A8U U61C, 71.4 nM.
With A8U U61A, the dissociation constant (Kd) came to 29.9 nM.
With A8U U47G, the Kd was 5.6 nM.
The result for A8U U47A reads 15.7 nM; that for A8G U47G, 7.16 nM; that for A8G U47A, 10.9 nM.
The value for A8G G56U was 6.49 nM.
The value for A8G G56A was 10 nM.
Turning to A8G G20U, the Kd is 6.35 nM.
The result for A8G G20A reads 5.52 nM.
The value for A8U A19G was 6.26 nM; that for A8U A19U was 6.78 nM.
The result for A8U G14U reads 6.76 nM; that for A8U G14A, 7.4 nM.
For A8G G65U, the Kd came out at 8.03 nM.
Regarding A8G G65A, the Kd stood at 5.32 nM.
The result for C9G A24G reads 5.84 nM; that for C9G A24U, 7.67 nM; that for A8U U28C, 8.73 nM.
The value for A8U U28G was 7.11 nM; that for A8U U28A was 5.05 nM.
Turning to A8G A31G, the Kd is 7.13 nM.
The result for A8G A31U reads 5.68 nM.
The value for A8G G18A was 6.78 nM.
With A8G G18U, the Kd was 7.18 nM.
With G7U U60C, the Kd worked out at 10.9 nM.
The value for A8U A15G was 5.78 nM.
The value for A8U A15U was 7.15 nM; that for C9G C38U was 8.24 nM; that for A8C U10G was 6.49 nM.
The value for A8G was 5.44 nM; that for A8U was 5.54 nM.
In the case of A8C, the Kd was 6.72 nM.
The value for A8G A24U was 5.52 nM; that for A8G A24G was 6.27 nM.
The result for G7U G26U reads 6.93 nM.
The result for G7U G26A reads 5.82 nM.
For the variant A8U A67U, the Kd came to 7.42 nM.
The value for A8U A67G was 5.61 nM; that for A8U A46G was 50 nM.
On to A8U A46U, for which the Kd was 43.1 nM.
The result for A8U G54A reads 11.3 nM; that for A8G A39G, 12.8 nM.
The result for A8G A39U reads 21.7 nM; that for A8G G54A, 14.6 nM.
The result for G7U G42A reads 59 nM.
Turning to G7U G42U, the Kd was 17.4 nM.
Take A8U C53U: the Kd amounted to 3.63 nM.
The result for C9G C17G reads 5.43 nM; that for C9G C17U, 4.67 nM; that for A8U G16U, 7.54 nM.
The value for A8U G16A was 6.74 nM.
The value for A8G G30U was 4.7 nM.
Regarding A8G G30A, the Kd came out at 4.89 nM.
The result for C9G C37A reads 15.8 nM; that for C9G C37U, 16.1 nM.
A8U C17U: the dissociation constant (Kd) is 5.13 nM.
As to A8U C17G, the Kd amounted to 6.07 nM.
For G7U C35U, the Kd stood at 8.9 nM.
The value for G7U C35A was 8.62 nM; that for G7U U61C was 79 nM; that for G7U U61A was 39.5 nM.
The value for A8U A39U was 28.6 nM.
The value for G7U A39U was 26.9 nM; that for G7U A39G was 11.4 nM.
For A8G G14U, the Kd is 7.09 nM.
The result for A8G G14A reads 6.2 nM; that for A8G C36U, 6.33 nM; that for A8G C51U, 6.89 nM.
The result for C9G A46G reads 47.4 nM; that for C9G A46U, 68.3 nM.
In the case of A8G G64A, the Kd was found to be 7.44 nM.
The result for G7U C25U reads 5.7 nM.
The result for G7U C25G reads 5.61 nM; that for C9A U22G, 3.88 nM.
